In the library only some 2% were active in any assay of this set; here they are far more common.
PAD4 inh: blocks human protein arginine deiminase 4. Q9UM07. recombinant PAD4, RCA probe fluorescence polarization. inhibition, % at 6.36 µM. 330,000 compounds, 0.41% hits;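 active = percent inhibition above a cutoff equal to the mean of all tested compounds plus 3 SD, cut at about 15% in these data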
Target sequence (Q9UM07 whole entry, looked up): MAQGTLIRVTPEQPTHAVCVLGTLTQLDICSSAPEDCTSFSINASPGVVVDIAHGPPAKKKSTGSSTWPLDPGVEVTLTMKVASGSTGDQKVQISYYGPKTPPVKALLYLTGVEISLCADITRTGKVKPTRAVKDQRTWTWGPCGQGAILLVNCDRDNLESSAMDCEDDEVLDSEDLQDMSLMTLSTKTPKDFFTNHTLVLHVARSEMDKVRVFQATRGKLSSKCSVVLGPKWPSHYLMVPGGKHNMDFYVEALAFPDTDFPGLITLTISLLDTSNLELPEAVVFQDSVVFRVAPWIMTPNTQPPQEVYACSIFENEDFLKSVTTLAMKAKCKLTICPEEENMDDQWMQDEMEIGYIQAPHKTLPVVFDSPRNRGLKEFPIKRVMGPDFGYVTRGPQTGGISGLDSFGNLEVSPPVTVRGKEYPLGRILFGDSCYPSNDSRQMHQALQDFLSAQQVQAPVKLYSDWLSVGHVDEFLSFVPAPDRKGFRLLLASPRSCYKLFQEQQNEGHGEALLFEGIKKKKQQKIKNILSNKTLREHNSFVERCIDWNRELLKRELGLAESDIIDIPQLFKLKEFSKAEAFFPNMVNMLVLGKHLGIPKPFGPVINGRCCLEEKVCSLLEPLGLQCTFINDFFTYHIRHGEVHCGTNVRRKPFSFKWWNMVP
TCR CD3 inh: inhibitors of human TCR-CD3 interaction. TAMRA-labeled TCR probe fluorescence, biochemical. inhibition, % at 9.4 µM. 360,000 compounds, 0.37% hits;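 note: recombinant mutant TCR 2C K166C tagged with TAMRA read by polarization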
ABHD4 inh: inhibitors of mouse ABHD4; Q8VD66; purified mABHD4, FP-Rh probe fluorescence polarization; inhibition, % at 8.92 µM; 370,000 compounds, 0.54% hits;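 active = inhibition exceeding the mean over every tested compound plus 3 SD, cut at about 30% in these data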
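Assay system: Wild-type mouse ABHD4 protein | Medium: HEPES pH 7.0 buffer, 150 mM NaCl, 0.01% Pluronic F-127 | Incubation: Enzyme–compound pre-incubation 45 min, then probe 60 min, both 25 °C | Technique: Fluorescence polarization with parallel and perpendicular emission, 525/598 nm | Evaluation: % inhibition of FP-Rh probe binding versus controls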
SIAE inh: blocks human sialic acid acetylesterase; Q9HAT2; SIAE FP-Rh probe binding, fluorescence polarization; inhibition, % at 9.66 µM; 370,000 compounds, 0.69% hits; AID 1053197;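 active = inhibition above a cutoff: mean of compounds within the control limits plus 3 SD of those, cut at about 17% in these data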
HTRA1 inhibitor: HTRA1 (human) protease inhibition; Q92743; recombinant HTRA1, FP-rhodamine activity-based probe, fluorescence polarization; inhibition, % at 5.96 µM; 340,000 compounds, 0.5% hits; AID 504803; in the data active = inhibition above about 36%
TDP2 absorb: TDP2 (human) inhibition, absorbance primary screen | AID 720702 | inhibition, % at 12.8 µM | O95551 | recombinant TDP2, T5PNP hydrolysis, p-nitrophenol absorbance 415 nm | 370,000 compounds, 0.34% hits;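 active = inhibition above the mean of all tested compounds plus 3 SD, set per campaign, cut at about 25% in these data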
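System: recombinant human TDP2 / Amount: 120 nM TDP2 per well / Also added: 5 mM T5PNP chromogenic substrate / Doses: 12.8 µM single point, 1% DMSO / Incubation: 2 h at 37 °C / Detection: p-Nitrophenol epi absorbance / Evaluation: % inhibition relative to enzyme-containing and enzyme-free wells / Repeats: singlicate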
HTRA1 conf: confirmation of human HTRA1 inhibitors. shares compounds with HTRA1 inhibitor. recombinant HTRA1, FP-rhodamine activity-based probe, fluorescence polarization. inhibition, % at 5.96 µM. 1,600 compounds, 66% hits. AID 540248;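 active = mean inhibition over three repeats above a set limit taken from the earlier primary screen, cut at about 37% in these data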;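 note: inhibitors block probe binding so polarization drops and inhibition rises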
BSA probe FL: interferes with TAMRA-BSA probe, flagging TCR-CD3 hits; shares compounds with TCR CD3 inh; TAMRA-labeled BSA probe fluorescence counterscreen; inhibition, % at 9.4 µM; 1,200 compounds, 10% hits; AID 652035; in the data active = inhibition above about 23%
TCR-CD3 conf: TCR-CD3 interaction inhibition, confirmation. shares compounds with TCR CD3 inh. TAMRA-labeled TCR probe fluorescence binding assay. inhibition, % at 9.4 µM. 1,200 compounds, 48% hits. AID 652036
ABHD4 confirm: ABHD4 (mouse) inhibition, FP confirmation. shares compounds with ABHD4 inh. purified mABHD4, FP-Rh probe fluorescence polarization. inhibition, % at 8.92 µM. 1,800 compounds, 55% hits;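 active = mean inhibition across replicates above the hit cutoff set in the primary screen, cut at about 30% in these data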
SIAE confirm: human SIAE inhibition, confirmation; shares compounds with SIAE inh; SIAE FP-Rh activity-based probe, fluorescence polarization; inhibition, % at 9.66 µM; 2,300 compounds, 13% hits; AID 1117263;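 active = mean inhibition of the replicates above the hit cutoff set in the primary screen, cut at about 17% in these data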;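 note: inhibitors lower polarization as more probe stays unbound to SIAE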
Numbers stand for hits; i = inactive; nt = no result shown. Cut-off read from the data, not from the text of the source, unless noted: active = inhibition above about 19%; inactive = the rest.

SMILES	PAD4 inh	TCR CD3 inh	ABHD4 inh	SIAE inh	HTRA1 inhibitor	TDP2 absorb	HTRA1 conf	ABHD4 confirm	SIAE confirm	others
Cc1cc2cc(CNS(=O)(=O)c3ccc4ccccc4c3)ccc2n1C	i	57.8	50.9	26.4	66.6	i	i	i	i	BSA probe FL=i;TCR-CD3 conf=i
COc1cc2nc(Nc3ccc(C)c(Cl)c3)nc(N)c2cc1OC	i	i	42	58	36	i	46	66	62
Oc1ccc(/C=N/N=C(c2ccccc2)c2ccccc2)c(O)c1O	i	34.8	41.9	20.3	66.2	i	66.9	34.2	i	BSA probe FL=i;TCR-CD3 conf=28.0
CC(C)CC1NC(=O)c2ccc(Cl)cc2-n2c1nc1ccc(F)cc1c2=O (centres undefined)	i	i	i	i	nt	i	nt	nt	nt
Cc1cc(C)cc(C(=O)OCCN2CCN(C3CN(Cc4cn(Cc5ccc([N+](=O)[O-])cc5)nn4)S(=O)(=O)C3)CC2)c1 (centres undefined)	nt	nt	i	i	nt	i	nt	nt	nt
CCOc1cc(N2CCOCC2)c(OCC)cc1NC(C)C(=O)N1CCN(CC)CC1 (centres undefined)	nt	30.7	41.3	27.2	40.5	45.2	i	nt	i	BSA probe FL=i;TCR-CD3 conf=i
COc1cccc2c1C(=O)c1c(O)c3c(c(O)c1C2=O)CC(O)(C(C)=O)CC3OC1CC(N(C)C)C(O)C(C)O1 (centres undefined)	nt	156	72	64	68	i	68	61	54	BSA probe FL=176;TCR-CD3 conf=145
Cc1cc2cc(CNC(=O)Nc3cccc(Cl)c3)ccc2n1C	i	55	46	26	39	i	i	i	i	BSA probe FL=i;TCR-CD3 conf=i
COc1cc2ccccc2nn1	i	i	i	i	i	i	nt	nt	nt
CCOc1ccccc1C(N)=O	nt	i	i	i	i	i	nt	nt	nt
CC(C)N1C(=O)CC(Nc2cccc3cccc(N)c23)C1=O (centres undefined)	nt	i	36.4	32.5	36.5	i	i	nt	i
Cc1[nH]nc2c1C(c1ccc(F)cc1)C(C#N)=C(N)O2 (centres undefined)	i	i	i	i	i	i	nt	nt	nt
COC(=O)c1ccc2c(c1)C(=O)/C(=C/c1ccc(O)cc1)O2	i	i	i	i	i	i	nt	nt	nt
O=S1(=O)CC2c3ccc(F)cc3CN2CN1CCc1ccccc1 (centres undefined)	nt	nt	i	i	nt	i	nt	nt	nt
O=C(N/N=C/c1cc(Br)cc([N+](=O)[O-])c1O)c1ccc(NC(=O)c2ccc(F)cc2)cc1	i	58	i	53	51	i	53	nt	i	BSA probe FL=i;TCR-CD3 conf=51
Nc1c(Cl)ncnc1N/N=C/c1cccnc1	i	i	i	i	i	i	nt	nt	nt
NC(N)=N/N=C(\N=Nc1ccccc1)c1cccc2cccnc12	nt	i	i	i	i	i	nt	nt	nt
O=c1c2ccccc2nc(N/N=C/c2c(O)ccc3ccccc23)n1O	i	i	34	18	62	i	68	34	i
Cc1cc(C(=O)OCC(=O)NC2CCS(=O)(=O)C2)c2ccccc2n1 (centres undefined)	i	i	i	i	i	i	nt	nt	nt
COc1ccc(C(NC(=O)C2CCN(Cc3ccc(Oc4ccccc4)cc3)CC2)c2ccccc2C)cn1 (centres undefined)	nt	i	i	i	nt	i	nt	nt	nt
CCc1ccc2[nH]c3nc(N/N=C/c4ccc(O)cc4O)nnc3c2c1	i	i	i	30.2	60.5	i	63.0	nt	29.5
CCOC(=O)C1=C(C)N=C2c3ccccc3C(=O)C2C1c1ccc(Cl)cc1 (centres undefined)	i	i	34.6	18.6	38.0	i	i	66.1	i
CC(=O)C(=Nc1ccccc1Cl)NNc1ccc(Cl)cc1	i	i	42.9	17.8	47.3	i	i	i	i
Nc1ccc(Nc2nc3ccccc3[nH]2)cc1	i	i	31	57	58	i	66	59	58
COCCN1C(=O)C2=C(C1=O)C1N(C)c3ccccc3[C@@]13C[C@@H](CO)N(C(=O)CCC(=O)OC)C3=N2 (some centres undefined)	nt	nt	i	i	nt	i	nt	nt	nt
SMILES	PAD4 inh	TCR CD3 inh	ABHD4 inh	SIAE inh	HTRA1 inhibitor	TDP2 absorb	HTRA1 conf	ABHD4 confirm	SIAE confirm	others
Oc1ccc(/C=N/Nc2ccnc3cc(Cl)ccc23)c(O)c1O	i	19.7	38.3	41.1	66.2	i	65.2	55.8	33.3	BSA probe FL=i;TCR-CD3 conf=21.9
Cc1cc(C)cc(NC(=O)O[C@@H]2CC[C@@]34CCCN3C(=O)CCC[C@H]4C2)c1	nt	nt	i	i	nt	i	nt	nt	nt
CC(=NNC(=O)CCC(=O)Nc1ccccc1Cl)c1ccco1	i	i	i	i	i	i	nt	nt	nt
CCc1nc2ccc(C(=O)NCCCn3ccnc3)cn2c1N(C)Cc1ccc(Cl)cc1	nt	i	i	i	nt	i	nt	nt	nt
C=CCOc1ccc(C2NC(=S)NC3=C2CCc2ccccc23)cc1 (centres undefined)	i	i	i	i	i	i	nt	nt	nt
COCc1cc(C)nc(SCC(=O)Nc2ccc(C)c(C)c2)c1C#N	i	i	i	i	i	i	nt	nt	nt
CCN(CC(=O)Nc1cccc(OC)c1)C(=O)c1cccc(S(=O)(=O)N2CCc3ccccc32)c1	i	i	i	i	i	i	nt	nt	nt
CC(C)[C@H](NC(=O)N1c2ccccc2NC(=O)[C@@H]1C(C)C)C(=O)N1CCC(C(=O)O)CC1	i	i	i	i	i	i	nt	nt	nt
COc1cccc2c1C(=O)c1c(O)c3c(c(O)c1C2=O)C[C@@](O)(C(=O)CO)C[C@@H]3OC1CC(N)C(O)C(C)O1 (some centres undefined)	nt	125	75	54	73	i	65	55	55	BSA probe FL=156;TCR-CD3 conf=126
CCC[C@H](CN[C@@H](CNC)[C@H](C)CC)NCCc1cc(C(F)(F)F)cc(C(F)(F)F)c1	i	i	i	i	i	i	nt	nt	nt
CCn1ncc([N+](=O)[O-])c1C(=O)N1CCc2ccccc2C1	i	i	i	i	i	i	nt	nt	nt
O=C(NNc1c2ccccc2nc2ccccc12)c1ccccc1O	i	i	i	18.6	51.3	i	38.6	nt	18.2
Clc1ccccc1C1Nc2cccc3cccc(c23)N1	i	i	47.7	i	47.9	i	i	36.5	nt
COc1cc(C(C)=O)ccc1OCc1cc(C(=O)N2CCSCC2)no1	i	i	i	i	i	i	nt	nt	nt
Oc1ccc(-c2csc(Nc3cccc4ccccc34)n2)cc1O	i	i	i	26	71	i	71	nt	i
CCC(=O)Nc1c(C#N)c2nc3ccccc3nc2n1C1CCCCC1	i	i	i	i	i	i	nt	nt	nt
Cn1c(=O)c(Nc2ccc(O)cc2)c2c3c(cccc31)C(=O)c1ccccc1-2	i	i	74.4	25.6	77.6	i	86.5	64.6	i

Source: PubChem
